MPTP block – permeability transition pore inhibition. actives 1.4% (n = 360,000). isolated mouse mitochondria, Ca2+ swelling absorbance, 30 min. inhibition, % at 10 µM;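 active means inhibition of 50% or more, scaled per plate between neutral and stimulator controls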
Tb MetRS inh – Trypanosoma brucei MetRS inhibition | purified T. brucei MetRS, ATP depletion, Kinase-Glo luminescence | inhibition, % at 11.9 µM | actives 0.4% (n = 360,000) | AID 624268;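 active means inhibition above a per-plate cutoff of the control wells' mean inhibition plus 3 SD, cut at about 5.5% in these data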
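Test system: purified T. brucei MetRS enzyme. Also added: ATP, methionine and E. coli bulk tRNA substrates. Compound: 11.9 µM single point. Schedule: 15 min enzyme-compound preincubation, 2 h reaction, 10 min detection, 25 °C. Signal: luciferase luminescence of residual ATP, Kinase-Glo. Evaluation: percent inhibition versus plate control medians. Controls: DMSO wells, low control.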
WT yeast gro inh – growth inhibition of WT yeast, mitochondrial fusion screen. AID 1362. actives 2.1% (n = 190,000). inhibition, % at 10 µM. mitochondrial fusion phenotypic screen, WT strain; in the data active means inhibition above about 58%; tested in S. cerevisiae
CHOP inhibitor – CHOP inhibition in unfolded protein response; actives 3.8% (n = 220,000); inhibition, % at 10 µM; CHO-K1 CHOP-promoter luciferase, tunicamycin-induced, 15-18 h; AID 2732;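 active means compounds that reduced the stress-induced luciferase reporter signal by more than about 70% of percent inhibition, limit read from the data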
GRIN3A LBD mod – modulates the human NR3A ligand-binding domain. NR3A LBD differential scanning fluorimetry, Tm shift; 0% = protein alone, 100% = glycine-bound protein. actives 2.5% (n = 340,000). Tm shift relative to glycine control, % at 25 µM;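 active means melting temperature shift of at least 10% of the positive control shift, at one fixed dose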
EBV gp42 block – inhibitors of Epstein-Barr virus glycoprotein 42; Q1HVG2; Fluorescence polarization binding assay, mP read-out; inhibition, % (tested at 21.74 µM); actives 0.42% (n = 220,000); AID 1085; in the data active means inhibition above about 50%
Target sequence (Q1HVG2 whole entry, looked up): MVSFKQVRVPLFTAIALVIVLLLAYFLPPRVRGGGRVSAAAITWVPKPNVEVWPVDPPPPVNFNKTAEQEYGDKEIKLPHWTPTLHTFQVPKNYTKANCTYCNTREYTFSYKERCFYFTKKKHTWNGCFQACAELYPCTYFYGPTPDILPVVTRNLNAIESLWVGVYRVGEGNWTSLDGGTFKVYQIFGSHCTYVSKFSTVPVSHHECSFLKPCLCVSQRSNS
A number is an active result; 0 = inactive; - = no result given. A selection: hits, their analogues and other compounds. The true share with any hit is near 6.4%.

SMILES	MPTP block	Tb MetRS inh	WT yeast gro inh	CHOP inhibitor	GRIN3A LBD mod	EBV gp42 block
Cc1cc(-c2ccccc2)nc(N/N=C/c2ccc([N+](=O)[O-])cc2)n1	0	0	0	0	24	0
CC(=O)NCCn1c(SCC(=O)NC2CCCCC2)nc2ccccc2c1=O	0	0	0	0	0	0
O=C(NC(=S)Nc1ccc2oc(=O)ccc2c1)c1cc2ccccc2o1	0	0	-	0	0	0
Cc1cc(C)cc(NC(=S)Nc2ccc3cn[nH]c3c2)c1	0	0	0	0	15	0
O=C(COC(=O)c1ccc(Cl)nc1)NC(=O)c1ccc(OC(F)F)cc1	0	0	-	-	0	-
Cc1ccc(-c2ccc(=O)[nH]n2)cc1	0	0	0	0	0	0
O=c1cc(-c2ccc3c(c2)OCCO3)oc2ccc(Cl)cc12	0	0	0	0	12	0
O=C(CCCOc1ccc(Cl)cc1Cl)N1CCc2ccccc2C1	0	0	80	0	0	0
COc1nc(-c2ccncc2)nc2ccccc12	0	0	0	0	0	0
COc1ccc(C(=O)c2sc3nc(C)cc(-c4cccs4)c3c2N)cc1	0	0	0	0	0	102
Cc1nccn1-c1cc(C(C)(C)C)nc2c(-c3ccccc3)cnn12	0	0	0	80	0	0
COc1cccc(/C=c2\sc3nc(-c4cccs4)nn3c2=O)c1OC	0	0	-	0	0	0
NS(=O)(=O)c1ccc(NC(=O)CSc2nnc(-c3ccc(O)cc3)o2)cc1	0	0	-	-	26.2	-
CC1(C)CC(=O)C=C(c2ccc3c(c2)OCO3)C1	0	0	-	-	0	-
C/C(=N\NC(=O)c1c(Cl)c(C)nn1C)c1ccc(NC(=O)c2ccncc2)cc1	0	0	0	0	0	0
CCCN1C(=O)c2ccccc2NC1c1ccc(OC)c(CSc2ccccn2)c1 (configuration not stated)	0	0	64	0	0	0
CCn1c(=NC(=O)CS(=O)(=O)c2ccc(C)cc2)sc2cccc(OC)c21	0	0	-	-	0	-
COC(=O)c1ccccc1NC(=O)/C=N/O	0	0	0	0	0	0
O=C(CC1S/C(=N/N=C/c2ccco2)NC1=O)Nc1cccc(Cl)c1Cl (configuration not stated)	0	0	0	93.8	0	0
Cc1cc(NC(=O)CSCC(=O)N(C)Cc2c(F)cccc2Cl)no1	0	0	-	-	0	-
COc1ccc2c(c1)c1ncn(CCN3CCCCC3)c(=O)c1n2C	0	0	0	0	0	0
Cc1ccc(N(C)S(=O)(=O)c2ccc3c(c2)CC(C)N3C(=O)C2CC2)cc1 (configuration not stated)	0	0	-	-	0	-
Cc1ccc(-n2nc3c([n+]2[O-])CCc2c-3no[n+]2[O-])cc1	0	0	0	89.9	0	0
CNC(=S)N1N=C(c2ccc(C)cc2)CC1c1ccc(Br)cc1 (configuration not stated)	0	0	58	0	0	0
CC(c1ccccc1)N(CCC(c1ccccc1)C1CCOC(C)(C)C1)C(=O)c1ccco1 (configuration not stated)	0	0	79	80	0	0
SMILES	MPTP block	Tb MetRS inh	WT yeast gro inh	CHOP inhibitor	GRIN3A LBD mod	EBV gp42 block
c1ccc(Nc2scc(-c3ccccc3)[n+]2Cc2ccco2)cc1	0	0	67	0	0	0
CCCCn1ccnc1C(=O)c1cccc(S(=O)(=O)N2CC(C)CC(C)C2)c1 (configuration not stated)	0	0	0	0	16	0
Cc1nn(C)c(C)c1S(=O)(=O)NCc1cccs1	0	0	0	0	0	0
Cc1ccc(C(=O)Nc2nc(C)c(C(=O)Nc3ccc4c(c3)CCC4)s2)cc1	0	0	0	0	18.9	0
CCOC(=O)Cc1csc(SCC(=O)Nc2ccc3[nH]c(=O)[nH]c3c2)n1	0	0	-	-	0	-
CN1C(=O)c2cccc(NC(=O)Cc3ccccc3)c2C1=O	0	0	0	0	0	0
CCN(c1ccccc1)c1nc(C#N)nc(N(CC)c2ccccc2)n1	0	0	-	0	0	0
c1ccc(-c2ccc3ccccc3n2)cc1	0	0	-	-	31.9	-
CCOc1cccc(=O)c2c(C)n(C)c(C)c12	0	0	0	0	0	0
CCCCCCSC1=C(C#N)C(c2ccccc2)CC(=O)N1 (configuration not stated)	0	0	0	77	0	0
CN(C)S(=O)(=O)NCCNC(=O)c1cc(OCC(F)(F)F)ccc1OCC(F)(F)F	0	0	0	0	0	0
CCCC(=O)Nc1ccc(NC(=S)NC(=O)c2ccccc2[N+](=O)[O-])cc1	0	0	0	0	0	0
O=C(C1=C[C@@H](C2CCCCC2)C[C@@H](OCc2ccc(CO)cc2)O1)N1CCN(Cc2ccccc2)CC1	0	0	64	0	0	0
NC(=O)c1ccc(NC(=O)COC(=O)CCCc2c[nH]c3ccccc23)cc1	0	0	0	0	10	0
O=C(O)c1nn2c(c1Br)NC(c1ccccc1)CC2C(F)(F)F (configuration not stated)	0	0	0	0	0	0
COc1ccc(C=O)c(-c2c(-c3ccccc3OC)sc3ccccc23)c1	0	0	-	-	-	-
CC(=O)O[C@H]1C(=O)[C@@]2(C)C([C@H](OC(=O)c3ccccc3)[C@]3(O)C[C@H](OC(=O)[C@H](O)[C@@H](NC(=O)c4ccccc4)c4ccccc4)C(C)=C1C3(C)C)[C@]1(OC(C)=O)CO[C@@H]1C[C@@H]2O (some centres not stated)	-	-	-	88	-	-
O=C(CSc1nc2ccc(Cl)cc2o1)NCc1ccc2c(c1)OCO2	0	0	0	0	0	0
Cc1ccc(CN(C)C(=O)c2cccc(S(=O)(=O)N3CCc4ccccc43)c2)cc1	0	0	-	-	0	-
COCCn1c(=O)[nH]c2cc(C(=O)NCCc3ccc(OC)c(OC)c3)ccc2c1=O	0	0	0	0	0	50
COc1ccc(NC(=O)Nc2ccc3c(c2)CCC3)cc1	0	0	-	-	14	-
CCC(=O)NCCSc1c[nH]c2ccccc12	0	0	0	0	0	0
COc1ccc(C=O)cc1CSc1nnc(COc2cccc3cccnc23)o1	0	0	67	0	0	0
Cc1cc(OC(=O)c2cccs2)ccc1C(C)C	0	0	0	87	0	0
CCOC(=O)C1=C(C)N=C2SCCC(=O)N2C1c1sccc1C (configuration not stated)	0	0	64.7	0	0	0
SMILES	MPTP block	Tb MetRS inh	WT yeast gro inh	CHOP inhibitor	GRIN3A LBD mod	EBV gp42 block
Cc1ccc(/C=C2\Sc3ccccc3C2=O)s1	0	0	0	70	0	94
O=C(NNC(=O)c1cc2cc(OC(F)(F)F)ccc2[nH]1)c1cccc(C(F)(F)F)c1	0	0	-	0	23	0
CCCCn1c(SCC(=O)Nc2ccc(NC(C)=O)cc2)nc2ccccc2c1=O	0	0	-	-	33	-
O=C(Cc1ccccc1)Nc1ccc(C(=O)NCC2COc3ccccc3O2)cc1 (configuration not stated)	0	0	0	0	22	0
Cc1ccc2c3c(cccc13)-c1ccccc1C2=O	0	0	0	0	0	62
COc1ccc(NS(=O)(=O)c2cc(N)ccc2N2CCCCC2)cc1	0	0	-	-	0	-
COc1ccc(-c2cc(-c3ccc(OC)cc3)[nH]n2)cc1	0	0	0	0	0	0

Source: PubChem
